In the library only some 4.6% were active in any assay of this set; here they are far more common.
CHO parental Ca = signal in parental CHO cells, OX1R antagonist counter-screen. parental CHO-K1, ATP-induced calcium, Fluo-8 fluorescence. inhibition, % at 5.6 µM. 0.63% of 330,000 active. AID 463079;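 active = inhibition above that plate's mean sample inhibition plus 3 SD, cut at about 26% in these data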;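 also: 0% = ATP-challenged DMSO wells and 100% = DMSO wells without ATP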
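test system = CHO parental line | reagent = ATP stimulus | measured by = intracellular calcium via Fluo-8 no-wash fluorescent dye | control set = ATP and no-ATP DMSO wells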
TAAR1 agonist = agonists of human TAAR1; CHO RD-HGA16 TAAR1, Fluo-8 calcium fluorescence; vehicle wells 0%, saturating PEA agonist 100%; activation, % at 3 µM; 0.99% of 360,000 active;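 active = activation above the mean activation of all test compounds in the run plus 3 SD, cut at about 38% in these data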
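Test system: RD-HGA16 (CHO) cells co-expressing Gα16 and hTAAR1 | Doses: Single dose, 3 µM | Schedule: 17-24 h seeding, 75 min 37 °C dye, 30 min RT | Evaluation: % activation from peak over basal fluorescence ratio, DMSO-to-PEA scaled | Technique: Kinetic Fluo-8 calcium fluorescence | Benchmarks: Low control DMSO, high control PEA (EC100)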
OX1R antag-1 = blocks the human orexin 1 receptor | OX1R-expressing cells, FRET antagonist read-out | 1.8% of 330,000 active | AID 485270 | inhibition, % at 6.6 µM | O43613; in the data active = inhibition mostly above about 38%, no sharp cut-off; inactive = mostly below about 40%;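 also: 0% = agonist challenge alone and 100% = reference antagonist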
Target sequence (O43613 whole entry, looked up): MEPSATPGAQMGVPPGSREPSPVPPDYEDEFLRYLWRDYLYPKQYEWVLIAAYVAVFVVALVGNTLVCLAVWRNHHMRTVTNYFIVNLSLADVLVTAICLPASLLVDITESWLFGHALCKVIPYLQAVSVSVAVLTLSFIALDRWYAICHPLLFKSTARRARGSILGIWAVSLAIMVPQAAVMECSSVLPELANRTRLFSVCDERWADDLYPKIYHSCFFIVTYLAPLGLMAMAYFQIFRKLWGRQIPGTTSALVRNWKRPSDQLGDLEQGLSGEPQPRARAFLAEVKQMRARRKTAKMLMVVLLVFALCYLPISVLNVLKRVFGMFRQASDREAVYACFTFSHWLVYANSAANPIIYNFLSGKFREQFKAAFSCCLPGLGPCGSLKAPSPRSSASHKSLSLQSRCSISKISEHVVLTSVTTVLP
TAAR1 antagonist = human TAAR1 antagonism; 1.5% of 360,000 active; inhibition, % at 3 µM; CHO RD-HGA16 TAAR1, Fluo-8 calcium fluorescence, antagonist;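 active = inhibition above a per-plate cutoff, the mean inhibition of test compounds on that plate plus 3 SD, cut at about 49% in these data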;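 also: 0% = DMSO plus EC80 beta-PEA response and 100% = DMSO alone without agonist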
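test system = CHO RD-HGA16 cells bearing hTAAR1 | replication = singlicate | controls = DMSO-only wells and EC80 β-PEA-stimulated wells | reagent = EC80 β-phenethylamine stimulus | read-out basis = percent inhibition of PEA-evoked calcium signal, max/basal emission ratio | schedule = seeding 17-24 h prior, 75-min 37 °C, 30-min RT dye loading | signal = kinetic Fluo-8 calcium fluorescence measurement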
GPR7 antag = blocks human GPR7 receptor signaling; P48145; 1.1% of 290,000 active; AID 1861; GPR7-expressing cells, fluorescence antagonist assay; inhibition, % at 4.4 µM; in the data active = inhibition above about 16%, passing the limit was not always enough;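 also: cells stimulated with the agonist NPW; 0% = agonist with vehicle and 100% = vehicle without agonist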
Target sequence (P48145 whole entry, looked up): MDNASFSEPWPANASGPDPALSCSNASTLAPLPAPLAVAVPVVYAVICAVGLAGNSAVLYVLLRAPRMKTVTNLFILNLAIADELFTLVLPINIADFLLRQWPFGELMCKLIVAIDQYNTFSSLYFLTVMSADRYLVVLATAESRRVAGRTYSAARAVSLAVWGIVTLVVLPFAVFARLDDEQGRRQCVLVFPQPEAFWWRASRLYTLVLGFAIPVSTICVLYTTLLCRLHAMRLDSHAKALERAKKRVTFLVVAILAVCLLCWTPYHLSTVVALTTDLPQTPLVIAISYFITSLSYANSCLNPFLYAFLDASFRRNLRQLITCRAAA
OX1R antag-2 = blocks the human orexin 1 receptor. O43613. CHO/OX1R cells, Fluo-8 calcium fluorescence, orexin A. inhibition, % at 5 µM. 0.43% of 330,000 active;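 active = inhibition above its plate's threshold, mean inhibition of all tested compounds on the plate plus 3 SD, cut at about 37% in these data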;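 also: 0% = orexin A challenge wells and 100% = SB-334867-A antagonist wells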
GPR7 antag cf = confirmation of human GPR7 antagonists; shares compounds with GPR7 antag; GPR7-expressing cells, calcium fluorescence antagonist mode; inhibition, % at 4.4 µM; 52% of 2,400 active; AID 1952; in the data active = inhibition above about 24%;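 also: stimulated with the GPR7 agonist NPW; 0% = agonist plus vehicle and 100% = vehicle alone without agonist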
MCHR1 antag = counter-screen for GPR7 antagonists: antagonists of human MCHR1; 62% of 2,400 active; shares compounds with GPR7 antag; inhibition, % at 4.4 µM; MCHR1-expressing cells, fluorescence antagonist assay; in the data active = inhibition above about 22%;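 also: 0% = vehicle with agonist and 100% = vehicle without agonist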
Starred values were filed as active, the others as inactive; / = not tested or not shown.

SMILES | CHO parental Ca | TAAR1 agonist | OX1R antag-1 | TAAR1 antagonist | GPR7 antag | OX1R antag-2 | GPR7 antag cf | MCHR1 antag
C[C@@H]1CN([C@H](C)CO)C(=O)CCCn2cc(nn2)CO[C@H]1CN(C)C(=O)C1CC1 | / | 3.0 | / | -13.2 | / | / | / | /
Cc1ccc(S(=O)(=O)Nc2cc(S(=O)(=O)N3CCCCC3)ccc2N2CCOCC2)cc1 | -20.2 | 2.8 | 21.5 | -6.8 | 32.5* | -18.2 | -0.3 | -0.2
CCOC(=O)c1cn(-c2c(Cl)cccc2Cl)c2cc(Cl)c([N+](=O)[O-])cc2c1=O | -9.7 | 9.8 | 52.3 | 29.8 | -7.4 | -24.8 | / | /
COc1ccc(CCC(=O)Nc2c(-c3ccc(N(C)C)cc3)[nH][nH]c2=O)cc1 | / | 1.2 | / | -16.1 | / | / | / | /
Cc1ccc(C(=O)NCCN2C3=NC[C@@H](Cc4ccccc4)N3C[C@H]2Cc2ccc(O)cc2)cc1Br | -18.9 | 10.9 | 14.5 | 10.0 | 49.1* | -19.3 | 53.1* | 47.8*
CC12CCC(C(=O)C1)C1(C)CCCC(=O)C21 (centres undefined) | / | 2.6 | / | -11.8 | / | / | / | /
CCOC(=O)c1ccc(N2CCCCC2)c(NS(=O)(=O)c2ccc(C)cc2)c1 | -4.6 | -0.4 | 4.9 | -28.8 | 24.9* | -31.4 | 15.0 | 61.9*
CNC[C@@H]1OCc2ccccc2-c2c(n(C)c3ccccc23)C(=O)N([C@@H](C)CO)C[C@@H]1C | / | 6.5 | / | -23.8 | / | / | / | /
O=C(COC(=O)/C=C/c1ccco1)NCc1ccccc1 | -3.6 | 1.3 | 13.5 | -15.9 | 27.0* | -9.0 | -7.5 | -2.3
c1ccc(CCc2nn3c(Cn4cnc5ccccc54)nnc3s2)cc1 | -16.3 | 1.8 | 3.2 | -11.8 | 22.6* | -12.9 | 17.9 | 27.9*
O=c1c2[nH]c3ccccc3c2ncn1Cc1ccco1 | -6.3 | 11.2 | -0.4 | 5.0 | 3.3 | -8.5 | / | /
Cc1cccc(NC(=O)c2nc[nH]c2C(=O)N(C)CCO)c1 | / | 3.0 | / | 2.3 | / | / | / | /
CCOc1ccccc1CN1CCN(CC2=Cc3cc(OC)ccc3OC2)CC1CCO (centres undefined) | -21.6 | 0.6 | 13.3 | -20.7 | 31.3* | -30.7 | 1.4 | 3.4
Nc1nc2c(ncn2[C@@H]2O[C@H](C(=O)N[C@H](Cc3ccccc3)C(=O)NCCCc3ccccc3)[C@@H](O)[C@H]2O)c(=O)[nH]1 | / | 1.1 | / | -30.8 | / | / | / | /
CCCN1CCN(C(=O)c2ccc(S(=O)(=O)N(C)c3ccccc3OC)cc2)CC1 | / | 0.7 | / | -4.5 | / | / | / | /
O=C(N/N=C/c1cccc([N+](=O)[O-])c1)c1ccc2nc[nH]c2c1 | -6.6 | 6.2 | 38.0 | 40.9 | -16.7 | -10.4 | / | /
O=C(c1ccc(NS(=O)(=O)c2cccs2)cc1)N1CCCCC1 | -2.6 | 7.9 | 26.6 | -4.4 | 21.4* | 3.5 | -15.1 | 3.3
Cc1ccc(S(=O)(=O)N2CC3=C(c4ccccc4)CC4(C)C(=O)C(C)(C)CC4=C3C2)cc1 (centres undefined) | / | -1.1 | / | -0.4 | / | / | / | /
CC1(C)NC(=O)N(CC(=O)Nc2cc(S(=O)(=O)N3CCOCC3)ccc2N2CCOCC2)C1=O | 0.7 | / | 21.5 | / | 27.4* | -7.8 | -9.9 | -2.3
CCC(=O)Nc1cccc(-c2nc3ccccc3o2)c1 | 4.4 | 11.0 | 37.1 | -1.8 | 4.0 | -8.1 | / | /
Cc1ccc(NC(=O)C2CCN(S(=O)(=O)c3ccc(N4CCCC4=O)cc3)CC2)cc1Cl | 64.4* | 5.8 | 11.0 | 39.0 | 38.5* | 31.5 | 52.4* | 61.3*
CCOc1ccc(C(=O)/C=C/c2ccc(SC)cc2)cc1 | -17.3 | 4.1 | 11.7 | 19.7 | 36.8* | -16.2 | 41.4* | 44.9*
O=C(c1ccc(F)cc1)N(NC(=O)C(O)(c1ccccc1)c1ccccc1)c1ccccc1 | -15.2 | 4.8 | 5.0 | 1.4 | 37.4* | -25.2 | 46.0* | 31.0*
COC(=O)C1=C(C)N(Cc2ccc(C(F)(F)F)cc2)C(=NCc2ccc3c(c2)OCO3)NC1c1ccccc1C(F)(F)F (centres undefined) | / | 16.5 | / | -0.5 | / | / | / | /
Cc1ccc(OCc2nc(C#N)c(N3CCN(Cc4ccccc4)CC3)o2)cc1 | -11.6 | 3.1 | 32.2 | 18.1 | 43.2* | -22.0 | 44.1* | 51.2*
SMILES | CHO parental Ca | TAAR1 agonist | OX1R antag-1 | TAAR1 antagonist | GPR7 antag | OX1R antag-2 | GPR7 antag cf | MCHR1 antag
CN1CCN(c2nc(-c3ccc(Cl)cc3)nc3ccccc23)CC1 | / | 9.2 | / | 4.1 | 53.0* | / | 41.0* | 35.8*
CCn1ncc(-c2ccnc3cc(C(=O)O)nn23)c1C | -14.3 | 1.0 | 22.0 | 7.0 | 4.3 | -13.7 | / | /
CCOc1ccc(S(=O)(=O)Nc2nc3ccccc3nc2-n2ccc(=NC(=O)c3ccccc3C)cc2)cc1 | -6.3 | 11.8 | 3.2 | -18.6 | 22.9* | 0.1 | -7.7 | -1.5
COc1ccccc1N1CCN(S(=O)(=O)c2ccc3c(c2)oc(=O)n3C)CC1 | -0.8 | 2.2 | 12.0 | -1.2 | 29.9* | -8.9 | 3.7 | -1.7
Cc1cc(Cl)ccc1OC(C)C(=O)Nc1ccc(S(=O)(=O)N2CCOCC2)cc1 (centres undefined) | 14.2 | 22.8 | -7.0 | 31.2 | 34.7* | 12.2 | 23.7 | 26.0*
O=S(=O)(c1cccs1)N1CCN(Cc2cccc(F)c2)CC1 | -11.1 | -1.7 | 18.4 | -6.7 | 29.9* | -15.1 | 8.9 | 13.8
CC1(C(=O)NCc2ccccc2)CSCC(=O)N1CCc1c[nH]c2ccccc12 (centres undefined) | / | 2.4 | / | 12.5 | / | / | / | /
C#CCn1c(=NC(=O)CN2C(=O)CCC2=O)sc2cccc(OC)c21 | -14.0 | 0.5 | 7.7 | 2.6 | -7.2 | -21.5 | / | /
COCCn1c(N)c(C(=O)c2cccc(S(=O)(=O)N3CCCCCC3)c2)c(=O)[nH]c1=O | -10.2 | 8.3 | 5.9 | -15.7 | / | 0.1 | / | /
COc1ccc(CC(=O)N2CCNC2=O)cc1 | -9.2 | 5.0 | 2.9 | 5.5 | 29.9* | -1.6 | -12.7 | -1.3
O=C(c1ccc(N2CCN(C(=O)c3ccccc3Br)CC2)cc1)c1cccc(F)c1 | 13.5 | 7.7 | 34.3 | 44.8 | 27.7* | 8.0 | 3.6 | 69.3*
CCOc1cc(CNC(C)(C)CO)cc(Br)c1OCc1ccc(Cl)cc1Cl | 18.1 | 17.4 | 7.6 | 11.8 | 45.6* | 14.6 | 67.4* | 77.8*
Cc1ccc(NC(=O)COc2ccccc2)cc1S(=O)(=O)N1CCCCC1 | / | 3.6 | / | 12.4 | / | / | / | /
O=C(c1ccc(S(=O)(=O)Nc2ccccc2)cc1)N1CCCCCCC1 | -15.8 | 32.7 | 19.4 | 25.7 | 25.0* | -27.5 | 19.4 | 16.7

Bioassay records from PubChem BioAssay.
